From ChEMBL document CHEMBL3808372, “Identification of quinones as novel PIM1 kinase inhibitors” (Bioorg Med Chem Lett, 2016)

Tests used:
[1] = molecular target: RAC-beta serine/threonine-protein kinase (Homo sapiens) (UniProt P31751); experiment: Inhibition of human Akt2 expressed in bacterial system assessed as enzyme activity at 10 uM by KINOMEScan assay; set-up: scale not given: the % may be the effect or the level left
In short: (§1)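 Commercial KINOMEscan binding panel of 100 kinases, test compound at 10 μM. Results are primary-screen binding interactions expressed as % Ctrl = (test compound signal − positive control signal)/(negative control signal − positive control signal) × 100. Lower % Ctrl means stronger binding.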

[2] = molecular target: SRSF protein kinase 3 (Homo sapiens) (UniProt Q9UPE1); experiment: Inhibition of human SRPK3 (41 to 567 amino acid residues) expressed in bacterial system assessed as enzyme activity at 10 uM by KINOMEScan assay; set-up: scale not given: the % may be the effect or the level left
SRSF protein kinase 3 (Homo sapiens), sequence (Q9UPE1 whole entry, the tested form may be a part): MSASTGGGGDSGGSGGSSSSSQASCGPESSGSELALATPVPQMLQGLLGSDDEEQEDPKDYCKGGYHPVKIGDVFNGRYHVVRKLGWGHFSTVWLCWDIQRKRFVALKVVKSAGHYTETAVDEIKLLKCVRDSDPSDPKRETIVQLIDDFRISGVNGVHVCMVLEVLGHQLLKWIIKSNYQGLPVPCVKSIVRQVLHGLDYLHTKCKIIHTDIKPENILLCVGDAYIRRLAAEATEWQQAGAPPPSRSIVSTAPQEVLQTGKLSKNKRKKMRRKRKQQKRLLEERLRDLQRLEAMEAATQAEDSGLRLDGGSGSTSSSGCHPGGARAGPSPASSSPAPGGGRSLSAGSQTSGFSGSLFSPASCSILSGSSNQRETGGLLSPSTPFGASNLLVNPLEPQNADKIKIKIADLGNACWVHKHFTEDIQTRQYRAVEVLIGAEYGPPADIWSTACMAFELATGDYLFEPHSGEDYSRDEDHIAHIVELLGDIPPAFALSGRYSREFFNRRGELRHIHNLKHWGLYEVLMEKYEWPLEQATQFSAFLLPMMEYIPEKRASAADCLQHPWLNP
In short: (§2)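 Single-concentration competition binding screen (KINOMEscan) across a 100-kinase panel at 10 μM. Primary binding read-out is reported as % of control: (test signal − positive-control signal)/(negative-control signal − positive-control signal) × 100. Lower values indicate stronger binding.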

[3] = molecular target: Serine/threonine-protein kinase PAK 1 (Homo sapiens) (UniProt Q13153); experiment: Inhibition of human PAK1 (149 to 545 amino acid residues) expressed in bacterial system assessed as enzyme activity at 10 uM by KINOMEScan assay; set-up: scale not given: the % may be the effect or the level left
In short: (§3)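 Competition binding screen on a 100-kinase KINOMEscan panel, compound tested at a single 10 μM concentration. Primary binding read-out expressed as % Ctrl = (test compound signal − positive control signal)/(negative control signal − positive control signal) × 100, with lower values meaning stronger binding.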

[4] = molecular target: Aurora kinase A (Homo sapiens) (UniProt O14965); experiment: Inhibition of human AURKA (122 to 401 amino acid residues) assessed as enzyme activity at 10 uM by KINOMEScan assay; set-up: scale not given: the % may be the effect or the level left; in short: as §3
Aurora kinase A (Homo sapiens), sequence (O14965 whole entry, the tested form may be a part): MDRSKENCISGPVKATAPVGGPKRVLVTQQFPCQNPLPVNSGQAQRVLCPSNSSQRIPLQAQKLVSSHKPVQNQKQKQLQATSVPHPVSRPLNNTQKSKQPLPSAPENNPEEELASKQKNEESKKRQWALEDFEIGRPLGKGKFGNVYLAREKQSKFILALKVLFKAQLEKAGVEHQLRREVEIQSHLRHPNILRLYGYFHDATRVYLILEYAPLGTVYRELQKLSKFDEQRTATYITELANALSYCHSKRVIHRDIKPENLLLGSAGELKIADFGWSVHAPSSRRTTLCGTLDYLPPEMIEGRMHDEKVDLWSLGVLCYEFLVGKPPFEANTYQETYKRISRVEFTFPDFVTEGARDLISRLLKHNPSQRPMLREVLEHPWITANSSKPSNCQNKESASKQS

[5] = test system: Epidermal growth factor receptor (Homo sapiens), P00533 [L858R]; experiment: Inhibition of human EGFR L858R mutant (669 to 1011 amino acid residues) assessed as enzyme activity at 10 uM by KINOMEScan assay expressed in bacterial system assessed as enzyme activity at 10 uM by KINOMEScan assay; set-up: scale not given: the % may be the effect or the level left; in short: as §1
[6] = molecular target: Tyrosine-protein kinase JAK3 (Homo sapiens) (UniProt P52333); experiment: Inhibition of human JAK3 JH1 catalytic domain (781 to 1124 amino acid residues) assessed as enzyme activity at 10 uM by KINOMEScan assay; set-up: scale not given: the % may be the effect or the level left; in short: as §3
[7] = molecular target: Serine/threonine-protein kinase pim-1 (Homo sapiens, UniProt P11309); experiment: Inhibition of recombinant human Pim1
Serine/threonine-protein kinase pim-1, sequence (P11309 whole entry): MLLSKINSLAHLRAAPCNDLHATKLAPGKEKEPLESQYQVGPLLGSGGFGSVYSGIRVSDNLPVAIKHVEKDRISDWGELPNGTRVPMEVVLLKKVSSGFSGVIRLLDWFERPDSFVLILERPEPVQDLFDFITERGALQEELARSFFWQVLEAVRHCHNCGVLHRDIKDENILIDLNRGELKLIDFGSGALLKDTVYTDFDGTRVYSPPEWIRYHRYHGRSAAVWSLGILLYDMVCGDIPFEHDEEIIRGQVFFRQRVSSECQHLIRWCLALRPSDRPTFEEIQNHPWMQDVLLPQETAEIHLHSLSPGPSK

[8] = molecular target: Mitogen-activated protein kinase 9 (Homo sapiens) (UniProt P45984); experiment: Inhibition of full length human JNK2 assessed as enzyme activity at 10 uM by KINOMEScan assay; set-up: scale not given: the % may be the effect or the level left; in short: as §3
[9] = molecular target: Receptor tyrosine-protein kinase erbB-2 (Homo sapiens) (UniProt P04626); experiment: Inhibition of human ERBB2 (646 to 1225 amino acid residues) assessed as enzyme activity at 10 uM by KINOMEScan assay; set-up: scale not given: the % may be the effect or the level left; in short: as §3
Receptor tyrosine-protein kinase erbB-2 (Homo sapiens), sequence (P04626 whole entry, the tested form may be a part): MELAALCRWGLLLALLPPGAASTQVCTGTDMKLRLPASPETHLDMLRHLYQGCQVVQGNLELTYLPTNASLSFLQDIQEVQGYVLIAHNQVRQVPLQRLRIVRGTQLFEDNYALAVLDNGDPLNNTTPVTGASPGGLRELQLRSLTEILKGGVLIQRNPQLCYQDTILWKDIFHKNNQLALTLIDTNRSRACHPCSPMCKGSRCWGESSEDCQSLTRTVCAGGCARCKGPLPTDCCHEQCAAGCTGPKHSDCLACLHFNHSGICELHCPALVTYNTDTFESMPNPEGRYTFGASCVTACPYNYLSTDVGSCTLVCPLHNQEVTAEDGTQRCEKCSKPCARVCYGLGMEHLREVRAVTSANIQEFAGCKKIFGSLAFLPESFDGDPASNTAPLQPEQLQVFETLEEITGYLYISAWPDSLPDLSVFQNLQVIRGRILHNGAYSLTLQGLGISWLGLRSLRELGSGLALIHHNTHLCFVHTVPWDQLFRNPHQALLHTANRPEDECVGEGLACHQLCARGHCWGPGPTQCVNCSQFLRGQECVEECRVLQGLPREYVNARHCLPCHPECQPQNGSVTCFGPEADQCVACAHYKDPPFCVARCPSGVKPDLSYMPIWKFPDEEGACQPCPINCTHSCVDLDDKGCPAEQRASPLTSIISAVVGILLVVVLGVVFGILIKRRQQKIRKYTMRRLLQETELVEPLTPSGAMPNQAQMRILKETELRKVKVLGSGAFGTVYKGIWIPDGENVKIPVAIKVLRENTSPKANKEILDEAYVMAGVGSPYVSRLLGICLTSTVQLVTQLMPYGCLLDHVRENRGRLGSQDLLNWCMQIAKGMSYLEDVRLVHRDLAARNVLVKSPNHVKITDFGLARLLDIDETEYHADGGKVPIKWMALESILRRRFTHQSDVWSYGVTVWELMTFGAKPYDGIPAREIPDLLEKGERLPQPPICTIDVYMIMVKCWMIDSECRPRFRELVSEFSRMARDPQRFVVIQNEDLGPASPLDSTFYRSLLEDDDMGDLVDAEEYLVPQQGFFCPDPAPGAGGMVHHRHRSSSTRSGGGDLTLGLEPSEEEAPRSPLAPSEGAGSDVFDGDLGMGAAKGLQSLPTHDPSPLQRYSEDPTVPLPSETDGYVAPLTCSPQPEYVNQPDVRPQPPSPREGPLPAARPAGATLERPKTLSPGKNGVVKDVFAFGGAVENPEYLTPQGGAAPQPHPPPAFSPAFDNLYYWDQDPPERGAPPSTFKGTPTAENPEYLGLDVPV

[10] = test system: Tyrosine-protein kinase ABL1 (Homo sapiens), P00519 [E255K]; experiment: Inhibition of human ABL1 kinase E255K mutant phosphorylation (229 to 512 amino acid residues) assessed as enzyme activity at 10 uM by KINOMEScan assay; set-up: scale not given: the % may be the effect or the level left; in short: as §3
[11] = Cytotoxicity against human DU145 cells assessed as cell growth inhibition after 72 hrs by Alamar blue assay; format: functional, cell-based; conditions: DU-145, 72 h
[12] = molecular target: Casein kinase I isoform delta (Homo sapiens) (UniProt P48730); experiment: Inhibition of full length human CSNK1D expressed in bacterial system assessed as enzyme activity at 10 uM by KINOMEScan assay system assessed as enzyme activity at 10 uM by KINOMEScan assay; set-up: scale not given: the % may be the effect or the level left; in short: as §3
[13] = molecular target: Cyclin-dependent kinase 16 (Homo sapiens) (UniProt Q00536); experiment: Inhibition of human PCTK1 (160 to 474 amino acid residues) assessed as enzyme activity at 10 uM by KINOMEScan assay; set-up: scale not given: the % may be the effect or the level left; in short: as §1
[14] = molecular target: Mitogen-activated protein kinase 11 (Homo sapiens) (UniProt Q15759); experiment: Inhibition of full length human p38-beta expressed in bacterial system assessed as enzyme activity at 10 uM by KINOMEScan assay; set-up: scale not given: the % may be the effect or the level left; in short: as §3
Mitogen-activated protein kinase 11 (Homo sapiens), sequence (Q15759 whole entry): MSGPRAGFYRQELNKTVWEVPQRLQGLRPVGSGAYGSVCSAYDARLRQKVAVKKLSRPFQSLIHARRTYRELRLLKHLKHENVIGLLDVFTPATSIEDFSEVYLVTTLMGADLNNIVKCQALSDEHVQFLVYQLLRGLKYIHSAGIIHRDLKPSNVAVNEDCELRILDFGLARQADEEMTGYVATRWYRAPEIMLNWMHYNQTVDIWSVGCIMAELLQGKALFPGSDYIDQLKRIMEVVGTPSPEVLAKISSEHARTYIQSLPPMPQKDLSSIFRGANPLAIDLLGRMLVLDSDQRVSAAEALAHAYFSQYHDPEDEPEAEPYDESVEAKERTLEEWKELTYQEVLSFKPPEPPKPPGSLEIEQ

[15] = molecular target: MAP/microtubule affinity-regulating kinase 3 (Homo sapiens) (UniProt P27448); experiment: Inhibition of full length human MARK3 expressed in bacterial system assessed as enzyme activity at 10 uM by KINOMEScan assay; set-up: scale not given: the % may be the effect or the level left; in short: as §1
[16] = molecular target: Vascular endothelial growth factor receptor 2 (Homo sapiens) (UniProt P35968); experiment: Inhibition of human VEGFR2 (787 to 1253 amino acid residues) assessed as enzyme activity at 10 uM by KINOMEScan assay; set-up: scale not given: the % may be the effect or the level left; in short: as §1
[17] = molecular target: Serine/threonine-protein kinase pim-3 (Homo sapiens) (UniProt Q86V86); experiment: Inhibition of human PIM3 (16 to 317 amino acid residues) expressed in bacterial system assessed as enzyme activity at 10 uM by KINOMEScan assay; set-up: scale not given: the % may be the effect or the level left; in short: as §2
[18] = molecular target: Epidermal growth factor receptor (Homo sapiens) (UniProt P00533); experiment: Inhibition of human EGFR (669 to 1011 amino acid residues) assessed as enzyme activity at 10 uM by KINOMEScan assay expressed in bacterial system assessed as enzyme activity at 10 uM by KINOMEScan assay; set-up: scale not given: the % may be the effect or the level left; in short: as §1
[19] = molecular target: Ribosomal protein S6 kinase alpha-2 (Homo sapiens) (UniProt Q15349); experiment: Inhibition of human RSK2 Kin.Dom.1-N-terminal (1 to 394 amino acid residues) assessed as enzyme activity at 10 uM by KINOMEScan assay; set-up: scale not given: the % may be the effect or the level left; in short: as §2
Ribosomal protein S6 kinase alpha-2 (Homo sapiens), sequence (Q15349 whole entry, the tested form may be a part): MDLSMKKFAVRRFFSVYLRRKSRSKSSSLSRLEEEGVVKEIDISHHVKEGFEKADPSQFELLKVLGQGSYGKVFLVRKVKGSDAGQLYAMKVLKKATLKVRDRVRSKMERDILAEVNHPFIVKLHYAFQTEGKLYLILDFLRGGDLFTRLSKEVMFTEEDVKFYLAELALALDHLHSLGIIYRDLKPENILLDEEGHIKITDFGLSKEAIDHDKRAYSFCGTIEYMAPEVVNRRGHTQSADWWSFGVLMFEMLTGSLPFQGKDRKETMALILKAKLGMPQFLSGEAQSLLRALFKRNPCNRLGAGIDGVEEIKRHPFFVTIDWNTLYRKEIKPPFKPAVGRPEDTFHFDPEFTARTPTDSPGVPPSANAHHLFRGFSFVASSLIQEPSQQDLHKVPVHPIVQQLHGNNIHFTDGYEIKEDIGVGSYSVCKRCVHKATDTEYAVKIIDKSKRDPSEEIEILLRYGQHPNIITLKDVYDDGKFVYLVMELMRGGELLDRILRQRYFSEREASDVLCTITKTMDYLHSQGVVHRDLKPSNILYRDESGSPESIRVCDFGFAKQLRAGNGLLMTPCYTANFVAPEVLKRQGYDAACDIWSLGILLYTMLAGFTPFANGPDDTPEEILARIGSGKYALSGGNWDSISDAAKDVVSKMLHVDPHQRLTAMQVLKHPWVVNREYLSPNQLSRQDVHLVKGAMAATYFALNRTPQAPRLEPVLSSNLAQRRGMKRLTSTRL

[20] = molecular target: Aurora kinase B (Homo sapiens) (UniProt Q96GD4); experiment: Inhibition of human AURKB (25 to 303 amino acid residues) assessed as enzyme activity at 10 uM by KINOMEScan assay; set-up: scale not given: the % may be the effect or the level left; in short: as §3
Aurora kinase B (Homo sapiens), sequence (Q96GD4 whole entry, the tested form may be a part): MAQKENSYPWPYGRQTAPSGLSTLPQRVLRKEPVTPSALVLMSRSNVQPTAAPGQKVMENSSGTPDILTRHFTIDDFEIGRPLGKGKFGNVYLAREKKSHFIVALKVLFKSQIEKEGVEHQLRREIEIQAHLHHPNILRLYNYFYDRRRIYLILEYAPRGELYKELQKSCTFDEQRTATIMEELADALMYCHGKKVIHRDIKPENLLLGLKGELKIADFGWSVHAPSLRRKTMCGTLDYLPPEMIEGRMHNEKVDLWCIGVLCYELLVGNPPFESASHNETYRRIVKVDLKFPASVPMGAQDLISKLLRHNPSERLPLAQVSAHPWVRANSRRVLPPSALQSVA

[21] = molecular target: Serine/threonine-protein kinase ULK2 (Homo sapiens) (UniProt Q8IYT8); experiment: Inhibition of human ULK2 (1 to 301 amino acid residues) assessed as enzyme activity at 10 uM by KINOMEScan assay; set-up: scale not given: the % may be the effect or the level left; in short: as §2
Serine/threonine-protein kinase ULK2 (Homo sapiens), sequence (Q8IYT8 whole entry, the tested form may be a part): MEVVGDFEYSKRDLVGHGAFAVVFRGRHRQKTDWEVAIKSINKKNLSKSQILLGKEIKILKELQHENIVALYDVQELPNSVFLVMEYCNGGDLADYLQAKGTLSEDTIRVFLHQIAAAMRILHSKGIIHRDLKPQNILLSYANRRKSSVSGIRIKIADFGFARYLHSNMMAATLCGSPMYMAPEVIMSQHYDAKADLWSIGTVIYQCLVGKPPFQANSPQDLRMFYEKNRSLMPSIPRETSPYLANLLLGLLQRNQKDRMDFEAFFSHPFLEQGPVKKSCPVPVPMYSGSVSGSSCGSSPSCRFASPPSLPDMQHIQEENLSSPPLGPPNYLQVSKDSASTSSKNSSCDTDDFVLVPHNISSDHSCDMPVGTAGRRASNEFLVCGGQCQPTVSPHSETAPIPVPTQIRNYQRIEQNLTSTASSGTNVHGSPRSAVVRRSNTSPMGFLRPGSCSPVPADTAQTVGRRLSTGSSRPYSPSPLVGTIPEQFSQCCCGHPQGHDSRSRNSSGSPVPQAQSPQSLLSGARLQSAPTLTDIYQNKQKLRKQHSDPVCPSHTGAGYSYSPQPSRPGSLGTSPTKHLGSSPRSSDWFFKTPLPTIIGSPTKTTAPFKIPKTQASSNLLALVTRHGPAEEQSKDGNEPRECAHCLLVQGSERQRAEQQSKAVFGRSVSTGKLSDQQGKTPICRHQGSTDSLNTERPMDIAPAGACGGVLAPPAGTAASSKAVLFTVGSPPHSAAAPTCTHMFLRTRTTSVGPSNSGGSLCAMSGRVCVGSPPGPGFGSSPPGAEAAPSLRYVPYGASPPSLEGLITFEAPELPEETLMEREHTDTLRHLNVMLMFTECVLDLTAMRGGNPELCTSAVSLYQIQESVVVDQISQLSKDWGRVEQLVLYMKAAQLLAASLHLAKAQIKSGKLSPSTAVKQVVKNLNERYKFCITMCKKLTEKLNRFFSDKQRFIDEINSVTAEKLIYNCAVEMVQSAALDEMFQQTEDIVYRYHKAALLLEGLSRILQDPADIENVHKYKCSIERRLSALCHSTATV

[22] = molecular target: Inhibitor of nuclear factor kappa-B kinase subunit beta (Homo sapiens) (UniProt O14920); experiment: Inhibition of full length human IKK-beta assessed as enzyme activity at 10 uM by KINOMEScan assay; set-up: scale not given: the % may be the effect or the level left; in short: as §3
[23] = molecular target: Cyclin-dependent kinase (Homo sapiens) (UniProt P06493+P11802+P24941+Q00535+Q00534+P50613+Q00526+Q00536+Q07002+P49336+Q00537+P21127+Q96Q40+Q9BWU1+O94921+P50750+Q15131+Q14004+Q8IZL9+Q9NYV4); experiment: Share of MOE computational kinase hits for CDK
[24] = molecular target: Insulin receptor (Homo sapiens) (UniProt P06213); experiment: Inhibition of human INSR (997 to 1318 amino acid residues) assessed as enzyme activity at 10 uM by KINOMEScan assay; set-up: scale not given: the % may be the effect or the level left; in short: as §3
[25] = molecular target: cAMP-dependent protein kinase catalytic subunit alpha (Homo sapiens) (UniProt P17612); experiment: Inhibition of human PKAC-alpha (10 to 351 amino acid residues) expressed in bacterial system assessed as enzyme activity at 10 uM by KINOMEScan assay; set-up: scale not given: the % may be the effect or the level left; in short: as §2

SMILES: O=C1C2=C(C(=O)c3c(O)ccc(O)c31)[C@@H](O)[C@@H](O)[C@@H](O)C2
- Activity [1]: 100%
- Activity [2]: 93%
- Activity [3]: 93%
- Activity [4]: 87%
- Activity [5]: 78%
- Activity [6]: 61%
- IC50 [7]: 19.2 µM
- Activity [8]: 84%
- Activity [9]: 93%
- Activity [10]: 96%
- IC50 [11]: 8.21 µM
- Activity [12]: 30%
- Activity [13]: 100%
- Activity [14]: 92%
- Activity [15]: 100%
- Activity [16]: 100%
- Activity [17]: 36%
- Activity [18]: 88%
- Activity [19]: 53%
- Activity [20]: 72%
- Activity [21]: 88%
- Activity [22]: 91%
- % of MOE kinase hits [23]: 7%
- Activity [24]: 97%
- Activity [25]: 84%
